In the library only some 2.5% were active in any assay of this set; here they are far more common.
Rce1 inhib – blocks yeast Ras-converting enzyme. Q03530. yeast membranes, quenched prenylated peptide cleavage fluorescence. calls only. hit rate 0.27% among 290,000. AID 2563;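 active means fall in fluorescence gain of 50% or more versus controls, with final raw signal at or below 3038400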
T cell HTS – T cell immune modulators affecting CD8 T cell-vesicle binding; 2C CD8+ T cell-vesicle binding, flow cytometry; stronger effect = lower value; response (vesicle binding), % at 7 µM; hit rate 0.068% among 330,000; AID 2052;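 active means response, share of CD8 T cells binding vesicles, and their 90th percentile fluorescence all below set limits, cut at about 80% in these data, passing the limit was not always enough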;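 further: values below 100% mean blocked vesicle binding to the CD8+ T cells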
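Incubation: binding step 1.5 h, 37 °C, antibody labelling 20 min, ice; system: murine 2C transgenic CD8+ T lymphocytes; technique: cytometric PE anti-B7-1 and Alexa647 anti-CD8 signals after 1% paraformaldehyde fixation; also added: QL9-charged Drosophila Ld/ICAM-1/B7-1 vesicles; control set: naked versus QL9-loaded vesicles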
MEKK3 PB1 HTS – modulators (inhibitors or enhancers) of MEK5 binding to human MEKK3 PB1 domain; hit rate 1.4% among 290,000; Q99759; AID 1529; bead-based flow cytometry, Alexa488-MEK5 binding to MEKK3; actives lie on both sides; 0 = blocked by unlabeled MEK5, 100 = vehicle; binding response (% of control), % at 10 µM;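 active means binding response more than 3 SD above or below the average of its plate-row segment, actives on both sides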;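 further: Alexa488 bead fluorescence after subtracting the streptavidin-only scavenger bead signal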
MEKK2mut PB1 HTS – signal of MEK5 binding to mutant human MEKK2 PB1 domain | bead flow cytometry, Alexa488-MEK5 binding to MEKK2 mutant | hit rate 0.35% among 290,000 | percent response, % at 10 µM | AID 1530; in the data active means percent response above about 24%, passing the limit was not always enough
MEKK2wt PB1 HTS – raises or lowers MEK5 binding to wildtype human MEKK2 PB1 domain. Q9Y2U5. bead flow cytometry, Alexa488-MEK5 binding to MEKK2 WT; actives lie on both sides. binding response (% of control), % at 10 µM. hit rate 1.1% among 290,000. AID 1531; in the data active means binding response below about 67% or above about 130%
UCH37 DUB inh – blocks the human deubiquitinase UCH37. hit rate 0.33% among 330,000. inhibition, % (no concentration beside the values). purified proteasome/UCH37, Ub-AMC cleavage fluorescence;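 active means mean inhibition over replicate wells above about 20%, limit read from the data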
Target sequence (Q9Y5K5 whole entry, looked up): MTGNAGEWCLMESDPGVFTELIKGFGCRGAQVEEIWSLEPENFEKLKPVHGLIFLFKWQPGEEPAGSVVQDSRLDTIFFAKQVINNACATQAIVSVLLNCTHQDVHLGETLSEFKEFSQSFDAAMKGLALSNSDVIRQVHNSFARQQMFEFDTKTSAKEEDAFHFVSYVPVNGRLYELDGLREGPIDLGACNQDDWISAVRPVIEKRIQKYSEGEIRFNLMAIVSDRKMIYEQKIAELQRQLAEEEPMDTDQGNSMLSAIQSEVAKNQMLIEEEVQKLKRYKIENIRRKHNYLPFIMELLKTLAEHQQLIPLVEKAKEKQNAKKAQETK
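Material: human UCH37 enzyme supplied as purified proteasome complex / Amount: 0.15 nM proteasome as dispensed / Buffer or medium: pH 7.4 Tris-HCl (50 mM) with ovalbumin, ATP-MgCl2, DTT / Times: preincubation 30 min, reaction 25 min, room temperature / Technique: AMC fluorescence from Ub-AMC cleavage, excitation 355 nm, emission 460 nm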
MEKK2wt confirm – raises or lowers MEK5 binding to wildtype human MEKK2, retest; shares compounds with MEKK3 PB1 HTS; bead flow cytometry, Alexa488-MEK5 binding to MEKK2 WT; actives lie on both sides; binding response (% of control), % at 10 µM; hit rate 2.4% among 5,900; AID 1892; in the data active means binding response below about 16% or above about 210%; inactive means in between
MEKK2mut-MEK5 – signal of MEK5 binding to mutant human MEKK2, retest; shares compounds with MEKK3 PB1 HTS; bead flow cytometry, Alexa488-MEK5 binding to MEKK2 mutant; percent response, % at 10 µM; hit rate 2% among 5,900; AID 1893; in the data active means percent response mostly above about 71%, no sharp cut-off; inactive means mostly below about 38%;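 further: higher means compound restores mutant binding toward wildtype level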
MEKK3 confirm – confirmation of inhibitors of MEK5 binding to human MEKK3; shares compounds with MEKK3 PB1 HTS; bead flow cytometry, Alexa488-MEK5 binding to MEKK3; stronger effect = lower value; binding response (% of control), % at 10 µM; hit rate 1.8% among 5,900; AID 1894;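 active means binding response below 72% of control, or above a set upper limit, though filed actives all read lower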
A number is an active result; ! = not active in a repeat; [ ] = remark or other dose.

How did CC[C@@H]1C(=O)OC[C@@H]1Cc1cncn1C do in these assays?
Rce1 inhib: inactive; T cell HTS: inactive; MEKK3 PB1 HTS: inactive; MEKK2mut PB1 HTS: inactive; MEKK2wt PB1 HTS: 55![inhibitor]; UCH37 DUB inh: inactive; MEKK2wt confirm: inactive; MEKK2mut-MEK5: inactive; MEKK3 confirm: inactive

Results for COc1ccc(C(CC(=O)N2CCC3(CC2)OCCO3)NS(=O)(=O)c2ccc(C)cc2)cc1 (configuration not stated) ?
Rce1 inhib: inactive; T cell HTS: inactive; MEKK3 PB1 HTS: 78[inhibitor]; MEKK2mut PB1 HTS: inactive; MEKK2wt PB1 HTS: inactive; UCH37 DUB inh: inactive; MEKK2wt confirm: inactive; MEKK2mut-MEK5: inactive; MEKK3 confirm: inactive

What do the screens show for `O=c1[nH]c(O)c(/C=C2/C=CC(c3cc(Cl)ccc3Cl)=N2)c(=O)[nH]1`?
Rce1 inhib: inactive; T cell HTS: inactive; MEKK3 PB1 HTS: inactive; MEKK2mut PB1 HTS: inactive; MEKK2wt PB1 HTS: 63[inhibitor]; UCH37 DUB inh: inactive; MEKK2wt confirm: inactive; MEKK2mut-MEK5: inactive; MEKK3 confirm: inactive

How did CN1/C(=C\C=Nc2ccccc2)C(C)(C)c2ccccc21 do in these assays?
Rce1 inhib: inactive; T cell HTS: inactive; MEKK3 PB1 HTS: inactive; MEKK2mut PB1 HTS: inactive; MEKK2wt PB1 HTS: 0.0[inhibitor]; UCH37 DUB inh: inactive; MEKK2wt confirm: inactive; MEKK2mut-MEK5: inactive; MEKK3 confirm: inactive

Results for CCCCC(=O)N/N=C/c1c(O)n(CC)c(=S)[nH]c1=O ?
T cell HTS: inactive; MEKK3 PB1 HTS: 2.0[inhibitor]; MEKK2mut PB1 HTS: inactive; MEKK2wt PB1 HTS: 1.0[inhibitor]; UCH37 DUB inh: inactive; MEKK2wt confirm: inactive; MEKK2mut-MEK5: inactive; MEKK3 confirm: inactive

How did CCOC(=O)c1c(/N=C/c2c(O)n(-c3ccc(F)cc3)c(=S)[nH]c2=O)sc2c1CCCC2 do in these assays?
Rce1 inhib: inactive; T cell HTS: inactive; UCH37 DUB inh: inactive

How did CC(=NCCCn1ccnc1)c1c(O)n(C2CCCCC2)c(=O)[nH]c1=O do in these assays?
Rce1 inhib: inactive; T cell HTS: inactive; MEKK3 PB1 HTS: 132; MEKK2mut PB1 HTS: inactive; MEKK2wt PB1 HTS: inactive; UCH37 DUB inh: inactive; MEKK2wt confirm: inactive; MEKK2mut-MEK5: inactive; MEKK3 confirm: inactive

What do the screens show for `CCOC(=O)c1c(/N=C/c2c(O)n(-c3ccccc3F)c(=S)[nH]c2=O)sc2c1CCCC2`?
Rce1 inhib: inactive; T cell HTS: inactive; MEKK3 PB1 HTS: inactive; MEKK2mut PB1 HTS: inactive; MEKK2wt PB1 HTS: 64[inhibitor]; UCH37 DUB inh: inactive; MEKK2wt confirm: inactive; MEKK2mut-MEK5: inactive; MEKK3 confirm: inactive

Results for FC(F)(F)C(=NP(=S)(N1CCOCC1)N1CCOCC1)N1CCOCC1 ?
UCH37 DUB inh: inactive

How did CN(C)c1ccc(/C=C2/C(=NO)C3CCN2CC3)cc1 do in these assays?
UCH37 DUB inh: inactive

What do the screens show for `CC[C@@H]1C(=O)OC[C@@H]1Cc1cncn1C`?
T cell HTS: inactive; UCH37 DUB inh: inactive

What do the screens show for `COc1cccc(-c2nn(Cc3ccccc3)cc2C(=O)O)c1`?
T cell HTS: inactive; MEKK3 PB1 HTS: inactive; MEKK2mut PB1 HTS: inactive; MEKK2wt PB1 HTS: inactive; UCH37 DUB inh: inactive

How did CCN(CC)c1ccc(CN(C)CCc2ccc(OC)c(OC)c2)cc1 do in these assays?
Rce1 inhib: inactive; T cell HTS: inactive; MEKK3 PB1 HTS: inactive; MEKK2mut PB1 HTS: 24; MEKK2wt PB1 HTS: 135; UCH37 DUB inh: inactive; MEKK2wt confirm: inactive; MEKK2mut-MEK5: inactive; MEKK3 confirm: inactive

Screens as filed in PubChem BioAssay.
